Reference: the EternaBench riboswitch data

Columns and labels:
MS2 coat protein [1] = test: apparent Kd, MS2 coat protein; higher = weaker binding; RNA-MaP array; theophylline 2 mM where present
Procedure, shortened: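 Apparent Kd: the median of filtered binding-curve fits from single clusters. Designs were transcribed on Illumina sequencing-chip clusters by stalled E. coli RNA polymerase and titrated with SNAP-549-labelled MS2 coat protein from 0.7 or 1.5 nM, doubling to 3 µM, in 100 mM Tris-HCl pH 7.5, 80 mM KCl, 4 mM MgCl2, BSA, DTT, yeast tRNA and Tween-20. Each series ran without and then with constant ligand, and green signal was normalised to red-channel RNA signal and control-cluster median Fmax.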

MS2 coat protein [2] = test: apparent Kd, MS2 coat protein; higher = weaker binding; RNA-MaP array
Procedure, shortened: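 Fluorescently labeled MS2 coat protein, from 1.5 nM to 3 μM, was incubated at room temperature with designed RNAs transcribed on an Illumina sequencing chip from sequenced DNA templates. Times ran from 0.8–1.5 h at the lowest concentrations to 10–20 min at the highest, in Tris-HCl pH 7.5 buffer with KCl, MgCl2, BSA, DTT, tRNA and Tween20, with or without input ligand. Each apparent Kd is the median of per-cluster binding-curve fits, and designs with fewer than 10 measured clusters were excluded.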

[3] = designed as: OFF switch for theophylline, no ligand
[4] = ligand present: theophylline, designed as: OFF switch for theophylline
[5] = ligand present: theophylline, designed as: ON switch for theophylline
[6] = designed as: ON switch for theophylline, no ligand
[7] = designed as: ON switch for flavin mononucleotide, no ligand
[8] = ligand present: flavin mononucleotide, designed as: ON switch for flavin mononucleotide
[9] = designed as: OFF switch for flavin mononucleotide, no ligand
[10] = ligand present: flavin mononucleotide, designed as: OFF switch for flavin mononucleotide

Sequence	apparent Kd (MS2 coat protein [1]; [3])	apparent Kd (MS2 coat protein [1]; [4])	apparent Kd (MS2 coat protein [1]; [5])	apparent Kd (MS2 coat protein [1]; [6])	further results
AAACUGGGUGUAAAAUAAAUAAUCACUGAUACCAGACUAUUUUAUGUCCCUUGGCAGCAGAAACAUGAGGAUCACCCAUGUAAUA	20.3 nM	22.5 nM			
AACAUACAUGAGGAUCACCCAUGUCACGAUACCAGAUACAUGAGGAUCCCUUGGCAGCGUCAUGAGGAUCACCCAUGUUGUACAU	16.5 nM	58.3 nM			
AAGGGAGAAUCAGAUACCAGAGUAAGAUGGCAUGAUAAUUACAUGAGGAUCACCCAUGUACUCCCUUGGCAGCUGACAAUAUAUU	10.2 nM	12.2 nM			
AAUAACAUGAGGAUCACCCAUGUAAAAGAUACCAGGGUGAUGAUCCUCCCUUGGCAGCUUACAGCUGAUCAAUAAGAUCGGCUGA			257 nM		
AAUCUGUCGGGUGAUACCAGCCUCGGCGCAUCUCGCACCGAACAUGAGGAUCACCCAUGUGGCCCUUGGCAGCACAUGACAAAUC			82.2 nM	371 nM	
ACACAUGAGGAUCACCCAUGUGCAAUAGAUACCAGUGACGCGGUGCACCCUUGGCAGCUGUUGCUGAGUGAUGGUUCCCUCGGAA	36.6 nM	58.5 nM			
ACACAUGAGGAUCACCCAUGUUCAAUAGAUACCAGUGAUACGGUGCACCCUUGGCAGCUGUUGCUGAGUGAUGGUUCCCUCGGAA			77.7 nM	55.2 nM	
ACAUCCAGAUUAAUCGUGGGCAUACUCGAUACCAGUAUUUUAACCUACCCUUGGCAGCGACAUGAGGAUCACCCAUGUGAGAUGA	22.8 nM	30 nM			
ACAUCCAGGUUAAUCGUGGGCAUACUCGAUACCAGUAUUUUAAUCUACCCUUGGCAGCGACAUGAGGAUCACCCAUGUGCGAUGA	12.4 nM	19.3 nM			
ACAUGAGCAUCAGCCUUGUAGGAACUAGAUACCAGCCCAACAUGAGGCCCUUGGCAGCUGACAACAUGAGGAUCACCCAUGUCAC	36.2 nM	34.1 nM			
ACAUGAGGAUCACCCAUGUAAUGGCACGAUACCAGCUGAUCCCGUGGCCCUUGGCAGCGUCCGGUGUGGUCCGCCGGGUUGGACG			35 nM	23.1 nM	
ACAUGAGGAUCACCCAUGUCUGCCACUGAUACCAGCGGAAGCCAACGCCCUUGGCAGCAGAACAUGAGGAUCACCCAUGUAGGCA			169 nM	308 nM	
ACGACGCAUAGUGAUACCAGUAGAACAUGAGGAUCACCCAUGUCUGUGGCGCACCACCUCUGCCCUUGGCAGCACUAUGCGUCAG			12.8 nM	13.4 nM	
ACUUCAUGAGGUGAUACCAGCCAAUGACAUGAGGACAUGAGGAUCACCCAUGUUUAUGUAGGCCCUUGGCAGCACUGUAACAUGA			25.9 nM	20.6 nM	
ACUUUGUCGGGUGAUACCAGCCUCGGCACAUCUCGUGCCGAACAUGAGGAUCACCCAUGUGGCCCUUGGCAGCACAUGACAACUC			67 nM	375 nM	
AGAACAAAACUAAAUAAACAACUGGGUGAUACCAGCACAUGUGCGUGCCCUUGGCAGCAUCCGGCCACAUGAGGAUCACCCAUGU			155 nM	74 nM	
AGCAGUACAACAGAUACCAGACUUUUAAUGCCUCUAAUUACAUGAGGAUCACCCAUGUUUGUCCCUUGGCAGCUGUUGUACUGCA	136 nM	211 nM			
AGCAUUGUAACAGAUACCAGACUUUUAAUGCCUCUAAUUACAUGAGGAUCACCCAUGUUUGUCCCUUGGCAGCUGUUAUGAUGCA	119 nM	226 nM			
AGCCCUGUACUAGAUACCAGCUACAUGAGGAUCACCCAUGUGCGUCAAGACUGACUGUGUAGCCCUUGGCAGCUACUCGCAUGUA	15.7 nM	25.5 nM			
AGCCUAUUACAUGAGGAUCACCCAUGUGAUACCAGUCAGGAAACUGACCCUUGGCAGCGCAUGAGGAUCACCCAUGCGCUAGGCA	10.1 nM	10.2 nM			
AGCUCAUAGAGUGAUACCAGACUACAUGAGGAUCACCCAUGUUACUUUUAAAUAUCAUUUGUCCCUUGGCAGCACAUGAAGAGCA	13.6 nM	12.7 nM			
AGUAAUCUAAGAGAUACCAGACGGUAUAUAACAUGAGGAUCACCCAUGUUUUGGGUGUACGUCCCUUGGCAGCUCAAAAUGAUAA			115 nM	230 nM	
AGUACUCGAACGGAUACCAGCCGGACAUGAGGAUCACCCAUGUCCUACCAAUGUUCGGUUGGCCCUUGGCAGCCGUUCGUGUACA			35.2 nM	588 nM	
AGUGUAUCCAUCGAUACCAGCCACAACGUAACAUACACAUGAGGAUCACCCAUGUUGUGUGGCCCUUGGCAGCGGUGCCUGUGUA			12.2 nM	14.3 nM	
AGUGUAUCCAUCGAUACCAGCCACCACCGAUAGACCACAUGAGGAUCACCCAUGUUGGGUGGCCCUUGGCAGCGGUGGCUGUGUA			1190 nM	287 nM	
AGUGUUAUAACUGAUACCAGACUCUCAUGUUUACAUGAGGAUCACCCAUGUUAUUUCUUUGUCCCUUGGCAGCAGAAUUAACACA			38.2 nM	208 nM	

Sequence	apparent Kd (MS2 coat protein [1]; [3])	apparent Kd (MS2 coat protein [1]; [4])	apparent Kd (MS2 coat protein [1]; [5])	apparent Kd (MS2 coat protein [1]; [6])	further results
AUAAGUAAUGUUUCGUGUAUUAUUACAGAUACCAGACUAUACGUUGUCCCUUGGCAGCUGGAUUACAUGAGGAUCACCCAUGUUG	15.8 nM	27.5 nM			
AUACAUGAGGAUCACCCAUGUAUAGUCGAUACCAGCUCAAGGAAGAGCCCUUGGCAGCGACACUGGUAUCCAUGGGUGAUACCAG			31.5 nM	22.3 nM	
AUAUGGCGAGAUGAUACCAGACACAUGAGGAUCACCCAUGUUGAUGGUAAGUCUGCAUAUGUCCCUUGGCAGCAUAGCGACAUAU	8.27 nM	20.8 nM			
AUGCAGGGCAACAGCCACUGUCACGGUGAUACCAGUACCCGUGCGUACCCUUGGCAGCAUCGUGGUACAUGAGGAUCACCCAUGU			180 nM	271 nM	
AUUAUCAUGGUCAUUUAUAUUUCGUCAGAUACCAGACUAGAUAUAGUCCCUUGGCAGCUGUUACAUGAGGAUCACCCAUGUUAUU	124 nM	46.6 nM			
AUUUACAUGGUCAUAUAUAUAUCGUCAGAUACCAGACUAGAUAUAGUCCCUUGGCAGCUGUUACAUGAGGAUCACCCAUGUUAUA	129 nM	110 nM			
CAACAAGUAACUGAUACCAGUGUACUGACAUGAGGAUCACCCAUGUUGGGUUUUGUUGUACACCCUUGGCAGCAGAAUCUUGUUG	60.7 nM	82.5 nM			
CAUGGGUGGUAUCACCCAUCCAUAGGUGAUACCAGCAUCGAAAGAUGCCCUUGGCAGCACCAACAUGAGGAUCACCCAUGUAAUA			202 nM	264 nM	
CCUCGACAUGAGGAUCACCCAUGUAGAGAUACCAGCCUGUGAGAUGGCCCUUGGCAGCUCAUAUAGGGUACAGGAGUCGUUUUGA	23.2 nM	85.1 nM			
CGAUCUUUCGAAAGAAGGAUCUUGUCUGAUACCAGAGACGAAAGUCUCCCUUGGCAGCAGUGCCAACAUGAGGAUCACCCAUGUU			14.8 nM	14.5 nM	
CGAUGAUGAAGGGAUACCAGAAAUGGUAUUCCUUUAUUUCUUACAUGAGGAUCACCCAUGUUCCCUUGGCAGCUUUUUAUCAUCG	75.7 nM	117 nM			
CGGUUUGUGAUGGAUACCAGCAGUGUGGCUGUUUAUCCUGACAUGAGGAUCACCCAUGUGUGCCCUUGGCAGCUGUUGUGGGCUG	76.5 nM	130 nM			
GAGCUGAUGUAGAGAUUAUAUAAAAGAGAUACCAGUACAGAAAUGUACCCUUGGCAGCUCAACUUUACAUGAGGAUCACCCAUGU	14.8 nM	17.5 nM			
GAGGGUGAAUCUCUGGUCCGUUUGACGGAUACCAGCGAGAGGUAUCGCCCUUGGCAGCCGACGACAUGAGGAUCACCCAUGUUAA	17.9 nM	109 nM			
GAUGAACUAUAUGAUACCAGACAACAUGAGGAUCACCCAUGUGAAUGUCGUCCUCUGCCUGUCCCUUGGCAGCGUAUAGUUUAUC	29.6 nM	177 nM			
GAUGAACUAUAUGAUACCAGACAACAUGAGGAUCACCCAUGUGUAUGUCGUCCUCUGCCUGUCCCUUGGCAGCGUAUAGUUUAUC	32.4 nM	193 nM			
GAUGAACUAUGUGAUACCAGACAACAUGAGGAUCACCCAUGUGCGCGUCGUCCUCUGCCUGUCCCUUGGCAGCGUAUAGUUUAUC	60.3 nM	124 nM			
GAUGAACUAUUUGAUACCAGACAACAUGAGGAUCACCCAUGUGCGCGUCGUCCUCUGCCUGUCCCUUGGCAGCAAAUAGUUUAUC	58.5 nM	97.1 nM			
GAUGAACUAUUUGAUACCAGACUACAUGAGGAUCACCCAUGUGUGUUUAUACUUCUGUCAGUCCCUUGGCAGCAAAUAGUUUAUC	62.5 nM	106 nM			
GCACCAGGUACGGAUACCAGCUAUAGGCCCAAUGGGCGACAUGAGGAUCACCCAUGUAAUGGCCCUUGGCAGCUGUACCUGGUGC			13.7 nM	88.3 nM	
UUCUAUGUGACAGGAUAUAGACUCCACCAGUUUCUAGAAGGGUCACAGACGGAUCUUUAUUUGUCACAUGAGGAUCACCCAUGU					apparent Kd (MS2 coat protein [2]; [7]): 28.7 nM; apparent Kd (MS2 coat protein [2]; [8]): 9.71 nM
UUGCAACAAACAGGAUAUACGCGGACUUCACGGGUAGAAGGGUUCGACCAGGAGAUAUCCCACAUGAGGAUCACCCAUGUCGUC					apparent Kd (MS2 coat protein [2]; [9]): 163 nM; apparent Kd (MS2 coat protein [2]; [10]): 130 nM
UUGCAAUAGUAGAAGGACCACUCAAGUGUGACGGUAGGAUAUACGGUACAUGAGGAUCACCCAUGUGAGACUACAGCCCUCUCC					apparent Kd (MS2 coat protein [2]; [9]): 20 nM; apparent Kd (MS2 coat protein [2]; [10]): 21.9 nM
UUGUCACAUGAGGAUCACCCAUGUAAGAGAUUCCAAGGAUAUAUUAUCGGGUAAAAUGAAAUAGAAGGUGGUCAGA					apparent Kd (MS2 coat protein [2]; [7]): 90.3 nM; apparent Kd (MS2 coat protein [2]; [8]): 65.6 nM
UUUUACGCAAGUAAUUCCCGGGAACCGGAUACCAGCUCCUCCAACAGCCCUUGGCAGCCGACCACAUGAGGAUCACCCAUGUUUC					apparent Kd (MS2 coat protein [2]; [3]): 11.7 nM; apparent Kd (MS2 coat protein [2]; [4]): 19.3 nM
